# Compound activity from PubChem.
# Most compounds without a hit are left out; they make up all but 1.6% or so of the library.
# GASC-1 inh – blocks human GASC-1 demethylase activity | Q9H3R0 | GST-JMJD2C(1-420) H3K9me3 demethylation, DELFIA europium | inhibition, % at 2.35 µM | 330,000 compounds, 0.069% hits;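 active means more than half of a compound's replicate wells show inhibition beyond 50%, single wells judged on their own value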;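 further: signal counts dimethyl H3K9 product captured on neutravidin plate; 0% = median of DMSO wells and 100% = 0.3 times that DMSO median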
# TDP2 absorb – TDP2 (human) inhibition, absorbance primary screen; recombinant TDP2, T5PNP hydrolysis, p-nitrophenol absorbance 415 nm; inhibition, % at 12.8 µM; 370,000 compounds, 0.34% hits;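 active means inhibition above the mean of all tested compounds plus 3 SD, set per campaign, cut at about 25% in these data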;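 further: 0% = DMSO with enzyme and 100% = buffer with substrate but no TDP2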
# Target sequence (O95551 whole entry, looked up): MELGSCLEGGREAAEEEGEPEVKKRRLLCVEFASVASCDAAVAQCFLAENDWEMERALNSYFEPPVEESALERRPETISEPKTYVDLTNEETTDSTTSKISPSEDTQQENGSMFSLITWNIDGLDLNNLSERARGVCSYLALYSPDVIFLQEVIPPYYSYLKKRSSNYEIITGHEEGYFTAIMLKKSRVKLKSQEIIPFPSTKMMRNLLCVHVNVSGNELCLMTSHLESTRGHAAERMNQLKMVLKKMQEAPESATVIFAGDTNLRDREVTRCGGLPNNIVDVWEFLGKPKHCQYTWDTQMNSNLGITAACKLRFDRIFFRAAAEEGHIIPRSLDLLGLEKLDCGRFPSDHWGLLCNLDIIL
#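 Incubation: 2 h at 37 °C; Test system: recombinant human TDP2; Quantity: enzyme 120 nM; Read-out basis: percent inhibition; Medium: 50 mM Tris-HCl pH 7.5 with Mg2+, KCl, DTT, BSA; Repeats: single replicate; Compound: 12.8 µM single point, 1% DMSO; Signal: epi absorbance; Reagent: 5 mM T5PNP chromogenic substrate; Benchmarks: no-enzyme high, DMSO-plus-enzyme low.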
# Apaf1 inhib – human Apaf-1 inhibition; O14727; reconstituted apoptosome caspase-3 activity, DEVD-Rh110 fluorescence; inhibition, % at 20 µM; 330,000 compounds, 0.71% hits; active means inhibition of at least 40% at 20 µM;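 further: plate controls were DMSO wells for no effect and DEVD-CHO caspase inhibitor wells for full effect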
#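 Material: reconstituted apoptosome with Apaf-1, cytochrome c, caspase-9, procaspase-3, dATP. Technique: Rh110 fluorescence intensity. Buffer or medium: pH 7.5 Hepes buffer with CHAPS, BSA, DTT. Times: 30 min plus 50 min, RT.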
# GSTO1 inh – counter-screen for RBBP9 inhibitors: inhibitors of human GSTO1; P78417; recombinant GSTO1, activity-based probe fluorescence polarization; inhibition, % at 5.96 µM; 300,000 compounds, 1.1% hits; AID 1974;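 active means inhibition above the campaign mean inhibition plus 3 SD, cut at about 35% in these data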;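 further: 0% = GSTO1-1 with DMSO and 100% = wells lacking GSTO1-1 enzyme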
# Target sequence (P78417 whole entry, looked up): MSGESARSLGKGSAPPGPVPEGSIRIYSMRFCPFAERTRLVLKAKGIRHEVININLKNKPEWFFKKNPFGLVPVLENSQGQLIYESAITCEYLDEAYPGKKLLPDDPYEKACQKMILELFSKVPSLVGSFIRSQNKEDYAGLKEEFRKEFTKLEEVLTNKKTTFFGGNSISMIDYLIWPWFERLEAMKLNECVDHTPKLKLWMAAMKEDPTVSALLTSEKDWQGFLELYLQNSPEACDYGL
# PAD4 FP inh – PAD4 (human) enzyme inhibition; Q9UM07; recombinant PAD4, RCA probe fluorescence polarization; inhibition, % at 6.36 µM; 330,000 compounds, 0.41% hits;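 active means percent inhibition above a cutoff equal to the mean of all tested compounds plus 3 SD, cut at about 15% in these data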;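 further: 0% = PAD4 with RCA probe and DMSO and 100% = probe without PAD4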
# SUMO HTRF inh – SUMOylation inhibition. HTRF SUMOylation assay, SAE1/SAE2 + UBC9, in vitro. inhibition, % at 35 µM. 290,000 compounds, 0.36% hits. P63279. AID 2006; in the data active means inhibition above about 50%, passing the limit was not always enough
# Apaf-1 inh conf2 – Apaf-1 inhibition, single-dose confirmed. shares compounds with Apaf1 inhib. reconstituted apoptosome, caspase-3 DEVD-Rh110 fluorescence. 1,800 compounds, 25% hits. inhibition, % at 20 µM;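 active means mean inhibition of at least 40% at 20 µM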;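 further: plate controls were DMSO wells for no effect and DEVD-CHO caspase inhibitor control wells for full effect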
# Rh110 interf inh – Rh110 signal interference in Apaf-1 inhibitor counter-screen. AID 504615. activation (fluorescence interference), % at 20 µM. shares compounds with Apaf1 inhib. Rh110 fluorescence interference, quenched caspase reaction. 1,800 tested, under 10 active;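 active means signal rise of 40% or more at 20 µM, treated as a fluorescence artifact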
# Apaf1 inh interf – shows fluorescence interference in the Apaf-1 inhibitor assay format. shares compounds with Apaf1 inhib. fluorescence interference counterscreen, Apaf-1 assay format. IC50, µM. 460 tested, under 10 active; call rule not given here
# The depositor's hits bear a star; . = not tested or not shown.
SMILES,GASC-1 inh,TDP2 absorb,Apaf1 inhib,GSTO1 inh,PAD4 FP inh,SUMO HTRF inh,Apaf-1 inh conf2,Rh110 interf inh,others
CC(C)=CC(=O)NCCc1ccccc1,3,3,-9,-1,0,16,.,.,
CCc1ccccc1OC[C@@H](O)CN[C@H]1CCCc2ccccc21,.,3,46*,3,-5,.,1,-3,
COC(=O)C1C(O)=C(C=Nc2ccccc2)C(=O)CC1(C)C (stereo not drawn),-17,2,1,1,-2,23,.,.,
CN(C)[C@@H]1CCN(c2cccc3c2S(=O)(=O)N2CC[C@@H](C2)O3)C1,.,10,.,.,.,.,.,.,
CN(C)CCN(C(=O)c1ccc2c(c1)CCCC2)c1nc2cc3c(cc2s1)OCCO3,6,-4,44*,6,-6,4,25,9,
CCOC(=O)[C@@]12CCCC=C1N(CCc1ccc(Cl)cc1)C(=O)[C@H]2CC(=O)NCc1cccc(C(F)(F)F)c1,.,-9,.,.,.,.,.,.,
CCN1CCCCC(NC(=O)c2ccc(C)cc2)C1=O (stereo not drawn),.,2,.,.,.,.,.,.,
CCCCCCCCCCOC(=O)C[N+](C)(C)C/C=C(/C)Cl,-15,-2,32,2,-2,5,.,.,
Cc1cccc(CC(=O)NCCn2c(C)cc3ccccc32)c1,7,0,41*,4,4,16,15,12,
COc1ccccc1-c1oc2ccccc2c1C#CC1(N)CCCCC1,10,-3,68*,.,1,.,28,5,
COc1ccc2[nH]c3c(c2c1)CCN1C(=O)C(CC(=O)NCCC2=CCCCC2)C[C@H](C(=O)N2CCOCC2)[C@@]31CCC1CCCC1 (stereo partly drawn),.,7,44*,.,-1,.,29,16,
Cc1nnc(SCCC(=O)Nc2ccc(Cl)cc2)o1,9,2,0,6,-1,3,.,.,
CC(C)(C)NC(=O)C(c1cccnc1)N(C(=O)c1cnc[nH]1)c1ccc(C(C)(C)C)cc1 (stereo not drawn),.,4,.,.,.,.,.,.,
Cc1cccc(NC(=O)CSc2nnc(-c3ccco3)c(-c3ccco3)n2)c1,.,2,26,.,.,46,.,.,
CN1CCN(S(=O)(=O)c2ccc(SCCOc3ccc(Cl)cc3)nc2)CC1,.,-12,51*,.,-2,.,15,7,
COC(=O)c1cccc(N2C(=O)C[C@](Sc3ccc(OC)cc3)(C(=O)N3CCOCC3)[C@H]2c2ccc(OC)cc2)c1,.,-20,.,.,.,.,.,.,
COc1ccc(NC(=O)Nc2ccccc2OC)cc1,46,2,-12,2,7,13,.,.,
O=C(Nc1ccc(OC(F)F)c(Cl)c1)[C@@H]1CCCN1C(=O)c1cccs1,-7,4,92*,-3,2,5,11,6,
COC(=O)C1CN(C2CC2)CCS(=O)(=O)N1Cc1cn(Cc2ccc(C)cc2)nn1 (stereo not drawn),.,-10,.,.,.,.,.,.,
COc1cccc2c1C(=O)C=C(C)C2=O,-8,0,56*,40*,-6,19,65*,5,Apaf1 inh interf=>100
Oc1cccc2c(NC(=S)Nc3ccc(SC(F)F)cc3)cccc12,-1,6,53*,3,-2,89,12,0,
O=C(O)c1ccccc1Nc1ccccc1C(=O)O,0,7,-1,-1,-3,7,.,.,
C1CCN(c2nc3nonc3nc2N2CCCCC2)CC1,-1,.,-4,11,-1,-17,.,.,
CCCCN1C(=O)N2Cc3ccccc3C2CS1(=O)=O (stereo not drawn),.,-5,.,.,.,.,.,.,
Cc1c(CCOC(=O)c2ccc(Cl)cc2Cl)sc[n+]1CC(=O)c1ccc(Br)cc1,-8,5,71*,.,1,.,29,9,
SMILES,GASC-1 inh,TDP2 absorb,Apaf1 inhib,GSTO1 inh,PAD4 FP inh,SUMO HTRF inh,Apaf-1 inh conf2,Rh110 interf inh,others
CN1CCN(c2nc(-c3ccc(C(C)(C)C)cc3)nc3ccccc23)CC1,6,-1,43*,15,-6,10,20,12,
CC(C)=CCC/C(C)=C/CNC(=O)C[C@H]1C[C@H](C(=O)N2CCOCC2)[C@@]2(C)c3[nH]c4cc(-c5ccco5)ccc4c3CCN2C1=O,.,.,44*,.,5,.,17,3,
CCOC(=O)C1CCN(C(=O)c2ccc3c(c2)NC(=O)/C(=C\c2cccc(C)c2)S3)CC1,-3,-4,40*,-206,-6,-23,22,1,
O=C(OCc1nc2ccccc2s1)c1ccc([N+](=O)[O-])o1,0,.,69*,22,-8,17,15,7,
Cc1ccc2c(c1)C1CS(=O)(=O)N(CCc3ccccc3)C(=O)N1C2 (stereo not drawn),.,-9,.,.,.,.,.,.,
O=C(Cc1cccc(C(F)(F)F)c1)OCC(=O)N1CCN(S(=O)(=O)c2ccc(Cl)cc2)CC1,3,-13,51*,7,-8,.,28,-9,
COc1ccc(CN(C)C(=O)c2cc(S(=O)(=O)NCc3ccccc3)ccc2C)c(OC)c1,-7,-8,61*,.,-2,.,40*,11,Apaf1 inh interf=>100
COC(=O)C1CN(Cc2cn(Cc3ccc(C)cc3)nn2)CCS(=O)(=O)N1Cc1ccc(Cl)cc1 (stereo not drawn),.,-3,.,.,.,.,.,.,
O=C(Oc1coc(CSc2ncccn2)cc1=O)c1ccc([N+](=O)[O-])cc1,.,11,.,.,.,.,.,.,
COc1ccc(NC(=O)c2ccc(C)o2)c([N+](=O)[O-])c1,-3,1,9,2,-1,3,.,.,
C[C@H](O)[C@@H]1CN2CCc3ccc(-c4ccc5c(c4)OCO5)cc3[C@@H]2C[C@@H]1N(C)C(=O)Nc1ccccc1,.,-9,.,.,.,.,.,.,
COc1ccccc1-c1sc2cc3c(cc2c1-c1ccc(OCCN2CCOCC2)cc1)OCO3,.,.,23,.,2,.,.,.,
Cc1cccc(/C=N/Nc2cc(N3CCOCC3)nc(N3CCOCC3)n2)c1,5,-3,68*,9,-17,-5,33,4,
CC1(C)CC(=O)c2c(-c3cccnc3)n[nH]c2C1,25,-10,43*,-1,-2,12,9,1,
